Columns and labels:
[1] = biological target: Mitogen-activated protein kinase 9 (Homo sapiens, UniProt P45984); test: Inhibition of JNK2-mediated ATF2 phosphorylation
[2] = biological target: Mitogen-activated protein kinase 8 (Homo sapiens, UniProt P45983); test: Inhibition of JNK1-mediated ATF2 phosphorylation
[3] = biological target: c-Jun N-terminal kinase, JNK (Homo sapiens, UniProt P45983+P53779+P45984); test: Inhibition of cJun phosphorylation in HepG2 cell line
[4] = Plasma clearance in iv dosed Sprague-Dawley rat; format: ADME, organism-based
[5] = Cmax in po dosed Sprague-Dawley rat; format: ADME, organism-based; design: route oral; settings: in vivo
Outline: (§1)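 Sprague-Dawley rats were dosed orally. Oral half-life is reported in hours and Cmax as the maximum plasma concentration in µM. AUC is total oral exposure from t = 0 to t = ∞, in µg·h/mL.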

[6] = Volume of distribution in iv dosed Sprague-Dawley rat; format: ADME, organism-based; settings: in vivo, read-out: Vdss
[7] = biological target: T1, Serine/threonine-protein kinase Sgk1 (Homo sapiens, UniProt O00141); test: Inhibition of SGK
T1 sequence (O00141 whole entry): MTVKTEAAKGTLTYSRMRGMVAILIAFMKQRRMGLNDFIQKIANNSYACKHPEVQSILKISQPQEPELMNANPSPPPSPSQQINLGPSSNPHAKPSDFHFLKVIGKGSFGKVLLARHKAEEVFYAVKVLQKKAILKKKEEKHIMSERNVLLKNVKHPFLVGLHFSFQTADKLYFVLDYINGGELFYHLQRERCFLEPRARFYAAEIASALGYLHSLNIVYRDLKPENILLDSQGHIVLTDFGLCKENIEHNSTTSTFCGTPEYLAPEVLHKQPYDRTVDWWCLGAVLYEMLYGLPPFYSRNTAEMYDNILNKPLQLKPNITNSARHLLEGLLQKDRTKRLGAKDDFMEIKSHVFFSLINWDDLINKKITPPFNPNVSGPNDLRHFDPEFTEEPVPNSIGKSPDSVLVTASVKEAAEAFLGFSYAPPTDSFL

[8] = biological target: T2, Calcium/calmodulin-dependent protein kinase type IV (Homo sapiens, UniProt Q16566); test: Inhibition of CaMK4
T2 sequence (Q16566 whole entry): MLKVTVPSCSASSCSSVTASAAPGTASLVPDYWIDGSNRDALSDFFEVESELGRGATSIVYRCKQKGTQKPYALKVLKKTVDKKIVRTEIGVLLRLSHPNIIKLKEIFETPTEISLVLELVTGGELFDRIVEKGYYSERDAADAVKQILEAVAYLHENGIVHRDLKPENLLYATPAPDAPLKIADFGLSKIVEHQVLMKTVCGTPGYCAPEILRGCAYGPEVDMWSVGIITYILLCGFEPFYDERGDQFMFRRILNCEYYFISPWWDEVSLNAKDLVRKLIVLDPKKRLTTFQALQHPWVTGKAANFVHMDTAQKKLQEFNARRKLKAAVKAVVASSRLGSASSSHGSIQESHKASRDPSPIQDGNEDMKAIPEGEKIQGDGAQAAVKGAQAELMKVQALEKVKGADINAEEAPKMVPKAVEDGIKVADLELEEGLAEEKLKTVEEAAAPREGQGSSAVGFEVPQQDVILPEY
Outline: (§2)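 Recombinant kinases were commercial, or baculovirus-expressed and purified by His-tag or GST affinity. Each was incubated 1 h with biotinylated substrate peptide (2 µM), γ-[33P]-ATP (5 µM) and inhibitor (3-10000 nM, 2% DMSO) in 25 mM Hepes pH 7.5, 10 mM MgCl2, Na3VO4. Reactions were stopped with EDTA/NaCl and read by streptavidin FlashPlate capture. IC50 came from titrations, converted to Ki by Cheng-Prusoff.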

[9] = AUC in iv dosed Sprague-Dawley rat; format: ADME, organism-based; settings: plasma
Outline: (§3)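 Sprague-Dawley rats received 5 mg/kg intravenously. Half-life is reported in hours. AUC is total drug exposure after iv dosing, from t = 0 to t = ∞, in µg·h/mL.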

[10] = Oral bioavailability in Sprague-Dawley rat; format: ADME, organism-based; settings: in vivo
[11] = Volume of distribution at steady state in iv dosed Sprague-Dawley rat; format: ADME, organism-based; settings: in vivo, read-out: Vss
[12] = biological target: Activated CDC42 kinase 1 (Homo sapiens, UniProt Q07912); test: Inhibition of CDC42; outline: as §2
[13] = Half life in iv dosed Sprague-Dawley rat; format: ADME, organism-based; settings: in vivo; outline: as §3
[14] = AUC in po dosed Sprague-Dawley rat; format: ADME, organism-based; settings: plasma; outline: as §1
[15] = Half life in po dosed Sprague-Dawley rat; format: ADME, organism-based; settings: in vivo; outline: as §1
[16] = Tmax in po dosed Sprague-Dawley rat; format: ADME, organism-based; settings: in vivo

Mitogen-activated protein kinase 8, sequence (P45983 whole entry): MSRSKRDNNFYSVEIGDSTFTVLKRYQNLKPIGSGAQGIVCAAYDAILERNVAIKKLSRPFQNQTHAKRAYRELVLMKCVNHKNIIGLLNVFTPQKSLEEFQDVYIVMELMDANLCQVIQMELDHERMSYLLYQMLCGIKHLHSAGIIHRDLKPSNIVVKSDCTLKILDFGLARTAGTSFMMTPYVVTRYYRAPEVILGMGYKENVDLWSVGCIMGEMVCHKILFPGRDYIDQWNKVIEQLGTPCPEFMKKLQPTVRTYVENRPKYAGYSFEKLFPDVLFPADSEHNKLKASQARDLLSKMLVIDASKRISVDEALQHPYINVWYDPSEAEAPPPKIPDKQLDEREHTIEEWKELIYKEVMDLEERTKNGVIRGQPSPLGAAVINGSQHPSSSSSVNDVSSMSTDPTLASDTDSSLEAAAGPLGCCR
Mitogen-activated protein kinase 9, sequence (P45984 whole entry): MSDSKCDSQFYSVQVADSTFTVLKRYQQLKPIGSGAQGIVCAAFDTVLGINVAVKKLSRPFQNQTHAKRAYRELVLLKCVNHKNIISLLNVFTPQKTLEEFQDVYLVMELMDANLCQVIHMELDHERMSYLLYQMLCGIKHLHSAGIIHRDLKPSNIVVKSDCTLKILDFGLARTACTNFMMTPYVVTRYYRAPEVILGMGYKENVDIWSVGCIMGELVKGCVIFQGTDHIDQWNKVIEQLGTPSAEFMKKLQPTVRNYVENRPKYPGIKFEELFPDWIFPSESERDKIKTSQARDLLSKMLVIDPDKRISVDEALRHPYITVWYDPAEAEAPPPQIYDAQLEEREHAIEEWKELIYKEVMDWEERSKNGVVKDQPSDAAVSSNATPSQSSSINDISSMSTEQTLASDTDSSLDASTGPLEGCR
Activated CDC42 kinase 1, sequence (Q07912 whole entry): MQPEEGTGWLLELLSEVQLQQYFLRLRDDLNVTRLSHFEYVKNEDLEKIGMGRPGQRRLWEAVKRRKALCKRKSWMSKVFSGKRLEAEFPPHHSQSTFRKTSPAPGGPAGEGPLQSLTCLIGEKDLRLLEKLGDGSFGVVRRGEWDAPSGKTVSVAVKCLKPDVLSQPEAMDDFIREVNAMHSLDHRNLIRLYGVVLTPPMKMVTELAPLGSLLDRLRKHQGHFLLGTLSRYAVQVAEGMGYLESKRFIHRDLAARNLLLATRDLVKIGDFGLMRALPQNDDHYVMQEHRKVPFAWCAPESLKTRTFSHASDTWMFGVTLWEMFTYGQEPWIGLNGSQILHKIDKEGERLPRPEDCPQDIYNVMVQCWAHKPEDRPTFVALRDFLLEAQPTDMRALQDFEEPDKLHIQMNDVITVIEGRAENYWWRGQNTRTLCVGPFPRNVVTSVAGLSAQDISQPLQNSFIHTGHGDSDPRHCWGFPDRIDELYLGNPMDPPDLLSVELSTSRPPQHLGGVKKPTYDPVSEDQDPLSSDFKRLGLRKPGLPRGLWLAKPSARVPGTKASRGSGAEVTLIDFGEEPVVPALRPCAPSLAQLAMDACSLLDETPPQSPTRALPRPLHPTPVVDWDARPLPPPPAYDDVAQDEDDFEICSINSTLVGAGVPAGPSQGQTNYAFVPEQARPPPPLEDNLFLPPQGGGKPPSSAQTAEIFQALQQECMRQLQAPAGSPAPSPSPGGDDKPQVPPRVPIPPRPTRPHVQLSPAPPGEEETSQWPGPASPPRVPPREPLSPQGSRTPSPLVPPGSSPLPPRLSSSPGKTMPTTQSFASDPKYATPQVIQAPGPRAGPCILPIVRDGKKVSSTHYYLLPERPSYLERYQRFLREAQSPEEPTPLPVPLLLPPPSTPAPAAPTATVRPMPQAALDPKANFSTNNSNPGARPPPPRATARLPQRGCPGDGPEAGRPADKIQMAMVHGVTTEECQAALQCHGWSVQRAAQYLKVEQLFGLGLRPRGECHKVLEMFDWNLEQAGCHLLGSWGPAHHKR

Row | IC50 [1] [nM] | IC50 [2] [nM] | also measured | Compound
1 | > 10000 | 1700 |  | COc1ccc(OC)c(CC(=O)Nc2cc(N)c(C#N)c(Br)n2)c1
2 | > 10000 | > 10000 |  | CC(=O)Nc1cc(N)c(C#N)c(OCCN(C)C)n1
3 | 3400 | 510 |  | CCOc1nc(NC(=O)CN2CCCCC2)cc(N)c1C#N
4 | 4900 | 4800 |  | CC(=O)Nc1cc(N)c(C#N)c(OCCC(=O)O)n1
5 | 160 |  | EC50 [3]: 890 nM | CCOc1nc(NC(=O)Cc2cc(OC)c(Br)cc2OC)cc(N)c1C#N
6 | 360 | 190 | EC50 [3]: 3400 nM | CCOc1nc(NC(=O)Cc2ccc(C)cc2)cc(N)c1C#N
7 | > 10000 |  |  | CCOc1cccc(NC(C)=O)n1
8 | 2900 | 890 |  | CC(=O)Nc1cc(N)c(C#N)c(OC2CCOC2)n1 (stereo not given)
9 | > 10000 | 3000 |  | CCOc1nc(NC(=O)Cc2cc(Br)ccc2Br)cc(N)c1C#N
10 | 740 | 400 |  | COc1ccc(OC)c(CC(=O)Nc2cc(N)c(C#N)c(OCCS(C)(=O)=O)n2)c1
11 | 690 | 350 |  | CCCCC(=O)Nc1cc(N)c(C#N)c(OCC)n1
12 | 100 | 69 | EC50 [3]: 910 nM | CCOc1nc(NC(=O)Cc2cc(OC)c([N+](=O)[O-])cc2OC)cc(N)c1C#N
13 | 610 | 580 |  | CCOc1nc(NC(=O)Cc2ccc(Cl)cc2)cc(N)c1C#N
14 | 3000 | 910 |  | CC(=O)Nc1cc(N)c(C#N)c(NC(C)C)n1
15 | 640 | 300 |  | CCOc1nc(NC(=O)CN2CCC(O)CC2)cc(N)c1C#N
16 | 740 | 160 | EC50 [3]: 5500 nM | CCCN(CCO)CC(=O)Nc1cc(N)c(C#N)c(OCC)n1
17 | > 10000 | 3500 |  | CCCCN(CCCC)CC(=O)Nc1cc(N)c(C#N)c(OCC)n1
18 | > 10000 | 8900 |  | CCCCSc1nc(NC(C)=O)cc(N)c1C#N
19 |  |  | clearance [4]: 50 mL/min/kg; Cmax [5]: 80 nM; Vd [6]: 8.6 L/kg; Ki [7]: > 9400 nM; Ki [8]: > 8600 nM; AUC [9]: 2200 ng·h/mL; bioavailability [10]: 5.7%; Vd [11]: 1.6 L/kg; Ki [12]: > 9500 nM; half-life [13]: 2 h; AUC [14]: 120 ng·h/mL; half-life [15]: 2.9 h; Tmax [16]: 0.75 h | COc1cc(S(C)(=O)=O)c(OC)cc1CC(=O)Nc1cc(N)c(C#N)c(OC(C)C)n1
20 | > 10000 | > 10000 |  | CCCCC(=O)Nc1nc(OCC)c(C#N)c(N)c1Cl
21 | 740 | 400 |  | CCOc1nc(NC(=O)Cc2ccccc2C)cc(N)c1C#N
22 | 1200 | 270 |  | CCOc1nc(NC(=O)CN2CCOCC2)cc(N)c1C#N
23 | 3500 | 1400 |  | CCOc1nc(NC(=O)CC(C)C)cc(N)c1C#N
24 | 130 | 87 | EC50 [3]: 3900 nM | CCOc1nc(NC(=O)CN2CCC(C(=O)NC(C)C)CC2)cc(N)c1C#N
25 | 240 | 74 | EC50 [3]: 1600 nM | COc1ccc(OC)c(CC(=O)Nc2cc(N)c(C#N)c(OCCO)n2)c1
26 | 26 | 35 | EC50 [3]: 280 nM | CCOc1nc(NC(=O)Cc2cc(OC)c(NC(C)=O)cc2OC)cc(N)c1C#N
27 | 4900 | 1100 |  | CCOc1nc(NC(=O)Cc2ccccc2Cl)cc(N)c1C#N

Reference: ChEMBL document CHEMBL1148638, “Aminopyridine-based c-Jun N-terminal kinase inhibitors with cellular activity and minimal cross-kinase activity” (J Med Chem, 2006)
